Columns and labels:
[1] = Antifibrotic activity in C57BL6/J mouse Prox24 cells assessed as inhibition of TGF-beta1-induced COL1A1 mRNA expression incubated for 1 hr followed by TGF-beta1 challenge measured after 6 hrs by real-time PCR analysis; assay type: functional
Procedure, shortened: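 mProx24 immortalized proximal tubular cells from C57BL6/J mouse kidneys in DMEM, 10% FCS, 37 °C, 5% CO2. Growth-arrested 24 h in 0.15% FCS. Pretreated 1 h with compound in DMEM/0.15% FCS (DMSO stocks 50, 20, 10, 1 mM), then human TGF-β1 5 ng/mL for 6 h. COL1A1 mRNA expressed relative to TGF-β1 alone (1.0). Mean ± SE of three experiments.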

Adenosine receptor A3 [2] = target: T1, Adenosine receptor A3 (Rattus norvegicus, UniProt P28647); test: Displacement of [125I]-I-AB-MECA from rat adenosine A3 receptor expressed in RBL-2H3 cells after 60 mins by gamma counting analysis; assay type: cell-based
T1 sequence (P28647 whole entry): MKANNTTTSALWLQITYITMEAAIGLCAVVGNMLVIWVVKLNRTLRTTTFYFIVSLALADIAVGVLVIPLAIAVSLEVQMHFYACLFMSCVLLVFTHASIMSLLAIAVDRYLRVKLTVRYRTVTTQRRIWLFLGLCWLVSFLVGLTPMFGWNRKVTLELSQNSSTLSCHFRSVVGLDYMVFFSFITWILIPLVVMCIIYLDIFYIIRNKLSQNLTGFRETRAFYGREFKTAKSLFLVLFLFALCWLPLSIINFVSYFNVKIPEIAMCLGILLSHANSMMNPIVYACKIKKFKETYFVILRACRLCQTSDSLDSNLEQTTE

Adenosine receptor A3 [3] = target: T2, Adenosine receptor A3 (Homo sapiens, UniProt P0DMS8); test: Displacement of [125I]-I-AB-MECA from recombinant human adenosine A3 receptor expressed in CHO cells after 60 mins by gamma counting analysis; assay type: cell-based
T2 sequence (P0DMS8 whole entry): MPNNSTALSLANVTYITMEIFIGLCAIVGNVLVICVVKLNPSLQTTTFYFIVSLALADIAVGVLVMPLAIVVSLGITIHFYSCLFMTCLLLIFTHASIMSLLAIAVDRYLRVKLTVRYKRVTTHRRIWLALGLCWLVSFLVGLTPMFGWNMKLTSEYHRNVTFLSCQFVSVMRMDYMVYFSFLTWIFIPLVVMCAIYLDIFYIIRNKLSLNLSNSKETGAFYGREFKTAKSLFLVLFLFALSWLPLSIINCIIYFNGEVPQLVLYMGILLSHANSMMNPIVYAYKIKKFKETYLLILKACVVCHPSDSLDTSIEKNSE

Adenosine receptor A2a [4] = target: T3, Adenosine receptor A2a (Homo sapiens, UniProt P29274); test: Displacement of [3H]-CGS21680 from human adenosine A2A receptor expressed in HEK293 cells after 60 mins by scintillation counting analysis; assay type: cell-based
T3 sequence (P29274 whole entry): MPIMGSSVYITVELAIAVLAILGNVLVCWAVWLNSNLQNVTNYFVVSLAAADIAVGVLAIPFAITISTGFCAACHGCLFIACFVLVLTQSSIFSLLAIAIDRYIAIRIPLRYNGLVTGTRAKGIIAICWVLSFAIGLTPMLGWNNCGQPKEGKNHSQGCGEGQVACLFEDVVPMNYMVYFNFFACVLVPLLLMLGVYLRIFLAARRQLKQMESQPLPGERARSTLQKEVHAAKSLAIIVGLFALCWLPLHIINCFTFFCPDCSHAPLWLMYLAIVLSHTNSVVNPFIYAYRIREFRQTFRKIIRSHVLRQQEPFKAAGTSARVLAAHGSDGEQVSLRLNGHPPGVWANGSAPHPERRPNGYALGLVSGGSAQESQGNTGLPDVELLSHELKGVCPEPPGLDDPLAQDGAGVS
Procedure, shortened: (§1)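 HEK-293 hA2AAR membranes (20 μg) incubated 60 min at 25 °C with 15 nM [3H]CGS21680 and increasing ligand concentrations in 50 mM Tris·HCl pH 7.4, 10 mM MgCl2. Nonspecific binding defined with 10 μM NECA. GF/B filtration, scintillation counting. Ki by Cheng–Prusoff. For weak binders, percent inhibition measured at 10 μM, 3–5 duplicate determinations.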

Adenosine receptor A1 = target: T4, Adenosine receptor A1 (Homo sapiens, UniProt P30542); test: Displacement of [3H]-R-PIA from recombinant human adenosine A1 receptor expressed in CHO cells after 60 mins by scintillation counting analysis; assay type: cell-based
T4 sequence (P30542 whole entry): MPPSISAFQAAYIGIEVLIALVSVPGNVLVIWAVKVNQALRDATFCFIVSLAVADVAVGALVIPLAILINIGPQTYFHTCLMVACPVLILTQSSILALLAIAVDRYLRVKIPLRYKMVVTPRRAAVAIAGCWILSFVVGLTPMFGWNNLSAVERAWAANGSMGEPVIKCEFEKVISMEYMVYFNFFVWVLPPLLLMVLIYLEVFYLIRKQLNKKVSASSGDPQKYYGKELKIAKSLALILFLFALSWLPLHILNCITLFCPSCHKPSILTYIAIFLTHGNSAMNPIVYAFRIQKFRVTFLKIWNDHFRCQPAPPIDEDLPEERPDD

[5] = target: T5, Adenosine receptor A1 (Homo sapiens) (UniProt P30542); test: Displacement of [3H]-R-PIA from recombinant human adenosine A1 receptor expressed in CHO cells at 10 uM after 60 mins by scintillation counting analysis relative to control; assay type: cell-based
T5 sequence (whole entry): T4 sequence (P30542 whole entry)

[6] = target: T6, Adenosine receptor A3 (Homo sapiens) (UniProt P0DMS8); test: Antagonist activity at recombinant human adenosine A3 receptor expressed in CHO cells assessed as forskolin-induced intracellular cAMP production preincubated for 45 mins followed by forskolin challenge measured after 15 mins by liquid scintillation counting analysis in presence of rolipram and adenosine deaminase relative to NECA; assay type: functional, cell-based; set-up: scale not given: the % may be the effect or the level left
T6 sequence (whole entry): T2 sequence (P0DMS8 whole entry)
Procedure, shortened: (§2)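 CHO cells stably expressing hA3AR, plated 24 h, washed in DMEM/50 mM HEPES pH 7.4, treated with agonists and/or test compounds plus rolipram 10 μM and adenosine deaminase 3 U/mL. Forskolin 10 μM added after 45 min, incubation continued 15 min. Lysed in 0.1 M HCl. cAMP quantified by [3H]cAMP (2 nM)–PKA competitive binding, GF/C filtration, scintillation counting. Expressed relative to NECA full agonist (100%). Curves from three determinations.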

Adenosine receptor A2a [7] = target: T3, Adenosine receptor A2a; test: Displacement of [3H]-CGS21680 from human adenosine A2A receptor expressed in HEK293 cells at 10 uM after 60 mins by scintillation counting analysis relative to control; assay type: cell-based; procedure, shortened: as §1
Adenosine receptor A3 [8] = target: T2, Adenosine receptor A3; test: (§3) Partial agonist activity at recombinant human adenosine A3 receptor expressed in CHO cells assessed as […] of forskolin-induced intracellular cAMP production preincubated for 45 mins followed by forskolin challenge measured after 15 mins by liquid scintillation counting analysis in presence of rolipram and adenosine deaminase; assay type: functional, cell-based; procedure, shortened: as §2
[9] = target: T6, Adenosine receptor A3 (Homo sapiens); test: as §3, with “production at 10 uM” for “production”, “deaminase relative to NECA” for “deaminase”; assay type: functional, cell-based; procedure, shortened: as §2
[10] = target: T7, Adenosine receptor A2b (Homo sapiens) (UniProt P29275); test: Agonist activity at recombinant human adenosine A2B receptor expressed in CHO cells assessed as activation of intracellular cAMP production at 10 uM in presence of rolipram and adenosine deaminase relative to NECA; assay type: functional, cell-based
T7 sequence (whole entry): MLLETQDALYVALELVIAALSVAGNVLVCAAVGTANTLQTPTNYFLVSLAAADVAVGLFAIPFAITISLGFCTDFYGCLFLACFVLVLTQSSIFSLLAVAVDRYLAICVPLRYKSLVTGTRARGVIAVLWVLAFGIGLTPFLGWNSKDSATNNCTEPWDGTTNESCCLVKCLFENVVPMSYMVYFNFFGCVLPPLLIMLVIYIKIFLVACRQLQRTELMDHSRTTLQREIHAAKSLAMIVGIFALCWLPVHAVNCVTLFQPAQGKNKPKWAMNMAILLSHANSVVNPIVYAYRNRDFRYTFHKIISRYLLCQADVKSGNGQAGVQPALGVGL
Procedure, shortened: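 CHO cells stably expressing hA2BAR, plated 24 h, washed in DMEM with 50 mM HEPES pH 7.4, then exposed to compounds with rolipram 10 μM and adenosine deaminase 3 U/mL (no forskolin). Lysed in 0.1 M ice-cold HCl. cAMP measured by competitive binding of [3H]cAMP (2 nM) to protein kinase A against a 0–16 pmol standard curve, filtration, scintillation counting.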

Row | Compound | IC50 [1] [nM] | Ki (Adenosine receptor A3 [2]) [nM] | Ki (Adenosine receptor A3 [3]) [nM] | Ki (Adenosine receptor A2a [4]) [nM] | Ki (Adenosine receptor A1) [nM] | inhibition [5] [%] | Activity [6] [%] | inhibition (Adenosine receptor A2a [7]) [%] | EC50 (Adenosine receptor A3 [8]) [nM] | max activation [9] [%] | Activity [10] [%]
1 | CCCCC#Cc1nc(NC2CCCC2)c2ncn([C@H]3[C@H](O)[C@H](O)[C@@H]4C[C@@H]43)c2n1 | > 50000 | 58 | 160 | 1760 | 1580 | – | – | – | – | – | –
2 | CCCCC#Cc1nc(N)c2ncn([C@H]3[C@H](O)[C@H](O)[C@@H]4C[C@@H]43)c2n1 | 6120 | 65 | 16.2 | 100 | – | 29 | – | – | – | – | –
3 | CCCCC#Cc1nc(NCc2cccc(I)c2)c2ncn([C@H]3[C@H](O)[C@H](O)[C@@H]4C[C@@H]43)c2n1 | 7880 | 26 | 12 | 2530 | – | 48 | < 5 | – | – | – | –
4 | CCCCC#Cc1nc(NC2CC2)c2ncn([C@H]3[C@H](O)[C@H](O)[C@@H]4C[C@@H]43)c2n1 | 11800 | 39 | 9.2 | 2200 | 2170 | – | – | – | – | – | –
5 | CCCCC#Cc1nc(NCc2cccc(Br)c2)c2ncn([C@H]3[C@H](O)[C@H](O)[C@@H]4C[C@@H]43)c2n1 | 10400 | 59 | 8.6 | 3150 | – | 38 | < 5 | – | – | – | –

Stronger by IC50 [1], values ahead:

Row | IC50 [1] [nM] | Ki (Adenosine receptor A3 [2]) [nM] | Ki (Adenosine receptor A3 [3]) [nM] | Ki (Adenosine receptor A2a [4]) [nM] | Ki (Adenosine receptor A1) [nM] | inhibition [5] [%] | Activity [6] [%] | inhibition (Adenosine receptor A2a [7]) [%] | EC50 (Adenosine receptor A3 [8]) [nM] | max activation [9] [%] | Activity [10] [%] | Compound
6 | 3170 | 43 | 16 | – | – | 21 | – | 27 | – | – | – | CCCCC#Cc1nc(NCc2cccc(F)c2)c2ncn([C@H]3[C@H](O)[C@H](O)[C@@H]4C[C@@H]43)c2n1
7 | 2870 | 10.7 | 7.8 | 3310 | – | 19 | < 5 | – | – | – | – | CCCCC#Cc1nc(NCc2cccc(Cl)c2)c2ncn([C@H]3[C@H](O)[C@H](O)[C@@H]4C[C@@H]43)c2n1
8 | 840 | 176 | 6.7 | 2860 | – | 31 | – | – | – | – | – | CCCCC#Cc1nc(NCC)c2ncn([C@H]3[C@H](O)[C@H](O)[C@@H]4C[C@@H]43)c2n1
9 | 830 | 231 | 4.9 | 7490 | – | 14 | – | – | 45.8 | 29.1 | 15.7 | CCCCC#Cc1nc(NC)c2ncn([C@H]3[C@H](O)[C@H](O)[C@@H]4C[C@@H]43)c2n1

From ChEMBL document CHEMBL3124893 (J Med Chem, 2014)
